Laboratory results: the EternaBench riboswitch data

Test system: MS2 coat protein
Test: apparent Kd, MS2 coat protein; higher = weaker binding; RNA-MaP array; FMN 200 µM where present
Outline: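 Designs on Illumina sequencing-chip clusters, transcribed by stalled E. coli RNA polymerase, were exposed to SNAP-549-labelled MS2 coat protein in doubling steps from 0.7 or 1.5 nM up to 3 µM, without and then with constant ligand. The buffer held 100 mM Tris-HCl pH 7.5, 80 mM KCl, 4 mM MgCl2, BSA, DTT, yeast tRNA and Tween-20. Apparent Kd values are medians of filtered per-cluster binding-curve fits to green signal normalised to red-channel RNA signal and control-cluster median Fmax.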

[1] = designed as: ON switch for flavin mononucleotide, no ligand
[2] = ligand present: flavin mononucleotide, designed as: ON switch for flavin mononucleotide
[3] = designed as: OFF switch for flavin mononucleotide, no ligand
[4] = ligand present: flavin mononucleotide, designed as: OFF switch for flavin mononucleotide

Row | Sequence | apparent Kd [1] [nM] | apparent Kd [2] [nM] | apparent Kd [3] [nM] | apparent Kd [4] [nM]
1 | CCCUGAGACUGGUUAAUUGGCUGAUAGGAUAUCCUCGGACAUGAGGAUCACCCAUGUUAACUAUUGGAGAAGGGUCAGCGAAAG | 445 | 181 |  | 
2 | AGUAAACAUGAGGAUCACCCAUGUGGUGGCCCAUGAGGAUAUCCAUGCGCAAUACGCAUAGGAGAAGGCAUAGCCA | 62 | 123 |  | 
3 | ACUAGAUGAGGAUAUGCAUAUUUUCGUGUUCUUCUAGGUUAACAUGAGGAUCACCCAUGUAGAAGGCGUCUAUU |  |  | 20.6 | 38
4 | GGAUCGAGUGUGAGGAUAUACCACUGGAUACAGUGGUAGAAGGCACAUGAGGAUCACCCAUGUCUCUACGAUCC |  |  | 16.1 | 51.8
5 | CUUAUGUAAGGAUAUCAGUAGUAAAAAAAUAAAAUUACUACUGAGAAGGUACAUGAGGAUCACCCAUGUCUUUC |  |  | 113 | 50.5
6 | CUCAUGUGAGGAUAUGUGAUCUGCCUUCUAUGUAGAUGAUCACAGAAGGCACAUGAGGAUCACCCAUGUAGAUC |  |  | 119 | 23.4
7 | GGUACCAUCACAGGAUAUGCUUUCCUUUGGGAAGCAGAAGGGUGUAACAUGAGGAUCACCCAUGUGGUGCCAGGGCGCGAGCCC | 182 | 16.8 |  | 
8 | GUCAGACGAGGAUAUAGAUUUAAGUACAUGAGGAUCACCCAUGUACAUAUGUAUUUAGAUUUAGAAGGCGUCUGAC |  |  | 28.2 | 31.6
9 | CGGUUACAAGGAUAUACAUGAGGAUCACCCAUGUCUCUCCGGGCGGAUCGAUAAUUUUGUAGAAGGUGUAAGGG |  |  | 24.5 | 63.7
10 | AAAAUGUAAGGAUAUAGCCGGAACCCAGGGUUUGGACCCGGCUAGAAGGUACAUGAGGAUCACCCAUGUAAGAA |  |  | 17.2 | 22.8
11 | UAAUCUCAGAUAGGAUAUAUAGGAUAACUUAAGACCUAACAUGAGGAUCACCCAUGUGAUUAUUCGUAGAAGGAUCAAUGACCC | 189 | 200 |  | 
12 | GUCAGCUGGUGAGGAUAUACAACACUGCUUCGGCAGUGUAUUAAGAUCACAUGAGGAUCACCCAUGUAGAAGGCACGAGCUGAU |  |  | 13.1 | 207
13 | CCCACGAAAGUCGAACGAUGUACGAGAAGGACAAUAACAUGACAUGAGGAUCACCCAUGUGCCAUGUAGGAUAUCGUACAUGGG |  |  | 8.55 | 8.17
14 | CAGCGGGUCUUCAGGGUAAUGAACAUGAGGAUCACCCAUGUGCAGGAUAUGACGGAUCCGCACCGUCAGAAGGGCACUAAGUGA |  |  | 26.7 | 32.5
15 | GUGGGACAUGAGGAUCACCCAUGUGGGAGGGAACGAGGAUAUGUGAGGAGCGAGAAGUGAACAGAAGGCGUGGUUG | 82.8 | 51.4 |  | 
16 | GAUGCACAUGAGAAGGCGAUCAUGAAACAUGAUCGAGGAUAUCAUGUAAACAUGAGGAUCACCCAUGUAUGGGUAAAGUGCAUC | 446 | 32 |  | 
17 | GUUUACGCAUGAGGAUAUGCUCGCAUUUCAAGAGCAGAAGGUAUGUCUUUAGACAUGAGGAUCACCCAUGUAUUUAUCAUUGUA | 187 | 29.9 |  | 
18 | UGAUAGGACAGAGGAUAUGCUGAUAGGAUCUACUAUCGAAGAAUCCUCACAUGAGGAUCACCCAUGUAGAAGGCUGUCCUAUCU |  |  | 12 | 143
19 | AAAUUUAACGAAGGAUAUGGUUACAUGAGGAUCACCCAUGUAAUGGUUGUGAUAUUGAUUAAGUUCCAGAAGGUCGUAUACAUA |  |  | 97.8 | 279
20 | UCAAAGAGAUCGAAUGGGAGGCGUAAGGAUAUGCACAUGAGGAUCACCCAUGUCUACGAAAGUAGGCAGAAGGUACGCGGGAUU | 315 | 34.2 |  | 
21 | AACAUGUGAGGAUAUUAGUUGUACGUCAAUAGACGUAUAAGUGAGAAGGCACAUGAGGAUCACCCAUGUUCCUG |  |  | 43.7 | 464
22 | GGAUAGGACCGAGGAUAUACGUGCUAGAGAUACUAGCAAAAUUUCCUCACAUGAGGAUCACCCAUGUAGAAGGCUGUCCUAUCG |  |  | 5.78 | 12.5
23 | AUAUCUAUGUAAGGAUAUAGAUGAUAUACGCCUCCGACAUGAGGAUCACCCAUGUUAUAUUUUGUCUAGAAGGUACAUUGUCGG | 168 | 170 |  | 
24 | UCGGCGCGAGGAUAUGCGGCUGCUGCUUCGGGCCGUGGCGUACAUGAGGAUCACCCAUGUAGAAGGCGCGCCGC |  |  | 13.1 | 14.1
25 | UUGGGUUUGGGAGGAUAUGGGUAAAAUAAAGUACUAGAAGGCUUAAAUUAUUUUAUAGUUGUAUUACAUGAGGAUCACCCAUGU | 13.6 | 10.4 |  | 
26 | GCGAAUUAGUGAGGAUAUACAUAAUUUAUAACUGUAGAAGGCACAAACCUCAAGACAUGAGGAUCACCCAUGUGGUAUUACGCU |  |  | 112 | 281
27 | UGUUGGAGCAGAGGAUAUUACAUGAGGAUCACCCAUGUAUGAACCAAUAGCUGGAAACAGCAAUGUAAGAAGGCUGCUCCGACA |  |  | 12.1 | 161
28 | AACCUCGGAGGAUAUACCUACCGAUUCACAAGUGUCACAUCACAUGAGGAUCACCCAUGUAGAAGGUCGAGGCG |  |  | 30 | 97.1

Row | Sequence | apparent Kd [1] [nM] | apparent Kd [2] [nM] | apparent Kd [3] [nM] | apparent Kd [4] [nM]
29 | GGGUACAUCGGAGGAUAUCAUGUAAAUACAUGAGGAUCACCCAUGUCGAUGGAGACAUCGGAGAUUGAGAAGGCCGGUGUACCG | 165 | 9.9 |  | 
30 | AACGAGCUAGGAUAUGCACGGAAAAGCGUGGUCACUUAUGGACAUGAGGAUCACCCAUGUAGAAGGAGCGACGC |  |  | 22.5 | 18.9
31 | GGACGUCACAUUUACAUGAGGAUCACCCAUGUCUCUUGACAUGAGGAUAUGUAUACGAAUCGUAUACAGAAGGCAUGGACGUCC | 1100 | 153 |  | 
32 | AUCAGGCAAGGAUAUGAUAUAGGACACAUGAGGAUCACCCAUGUCCACCGAACGAUCGUUUCAGAAGGUGCACAGU |  |  | 72.8 | 41
33 | UCGUGUUAUACAGGAUAUGUUUAGGUAUAAUCAUUCAGUUAUUAAUUAAUGACAGAAGGGUAAACAUGAGGAUCACCCAUGUCA |  |  | 179 | 121
34 | GGCACCAUCACAGGAUAUGCUUUCCUUUGGGAAGCAGAAGGGUGUAACAUGAGGAUCACCCAUGUGGUGCCAGGGCGUGAGCCC | 164 | 14 |  | 
35 | UCCUUGUCCUGAGGAUAUCCGCGGUUCCCAAAAGGAGAAGGCAGGACAUGAGGAUCACCCAUGUACCCAGAAAACGUACAGAGU |  |  | 44.7 | 162
36 | AGCUACGUUUCGUAGCAGUGUCAUCGAGAAGGCUCAUAAACAUGAGGAUCACCCAUGUAAACAUGGGAGGAUAUCGAUGAUACA | 39.6 | 6.5 |  | 
37 | UCCUGGCGAGGAUAUACAAUGUUUUUCGCGUGUUGUUGGGAACAUGAGGAUCACCCAUGUAGAAGGUGCUACUG |  |  | 409 | 286
38 | UGUUGUAUUACAGGAUAUCUAUUAUUUUGAUUUAGAGAAGGGUAUUCACAUGAGGAUCACCCAUGUAUAUACGAGGAAGUUGUG | 47.7 | 47.9 |  | 
39 | AGGAGGUCAGGAUAUGCUGCUCGUCACUUGCGUGAUGAGUAGCAGAAGGGACAUGAGGAUCACCCAUGUAAAAA |  |  | 52.6 | 88.7
40 | AUCAGCUCGUCAGGAUAUACGUCACUGCUUCGGCAGUGUAAUAAAAUAACAUGAGGAUCACCCAUGUAGAAGGGACGAGCUGAU |  |  | 5.93 | 6.13
41 | UAUUUUAACUAAGGAUAUCUAUAUUAUUUUGAAACAUGAGGAUCACCCAUGUUCAUGGGAUUAUAGGAGAAGGUAGAUGAAUAA | 14.6 | 9.54 |  | 
42 | AGAGCCUCGUGAGGAUAUACAUGAGGAUCACCCAUGUAAAUGAAUGAACGGAGGAAACUCCGAAUGUAGAAGGCACGAGGCUCA |  |  | 27.9 | 166
43 | UUUGGGAGCACAGGAUAUGGCACCUCGAAGGCGCCAGAAGGGUGAUUCUGUUGGUGGCCACAUGAGGAUCACCCAUGUGCCUCC | 29.5 | 36.9 |  | 
44 | CACUCAGGCACAUGAGGAUCACCCAUGUCCCGGAAGCCGAGACAGGAUAUGUGCCUCGAAUGUGCACAGAAGGGUCUACUAUAU | 226 | 180 |  | 
45 | AACCGACAUGAGGAUCACCCAUGUCAGGAUAUGGACUGACACCCAAAGGGUGGAGGAACCAGAAGGGACUGGGC |  |  | 39.9 | 101
46 | CAAUCUGCAGGAUAUACAUGAGGAUCACCCAUGUAAGGACAAUAAAUAAGAAGAAGAAGUAGAAGGGCAGACAA |  |  | 30.1 | 31.8
47 | UCGGCGCGAGGAUAUACGGUUGCUUUUUAGGGUCGUGGCGUACAUGAGGAUCACCCAUGUAGAAGGCGCGCCGC |  |  | 16.1 | 30.2
48 | UGAUAGGACAGAGGAUAUGCCGAUAGGCUCUACUAUCGAAGAAUCCUCACAUGAGGAUCACCCAUGUAGAAGGCUGUCCUAUCU |  |  | 19.1 | 48
49 | UAUCCACAUGAGGAUCACCCAUGUGAGGAUAUGUCCAUAUUCGGCAAAUCGGAUAUGGACAGAAGGCACACCGG |  |  | 36.9 | 103
50 | AAUAACAGAGGAUAUACUGUUUUAUGUAUUUAUUAUUUUAAACAUGAGGAUCACCCAUGUAGAAGGCUGAUUGA |  |  | 33.7 | 29.8
51 | GCCAGGAUGUGAGGAUAUGCUGAGGAUACUUCAGCAGAAGGCACAUGAGGAUCACCCAUGUACACUUAUCAUAAAUACCCUGGC |  |  | 13.4 | 16.3
52 | ACGCUUUGGGAGAAGGUACGUUAAAUUUUUUCCACAUGAGGAUCACCCAUGUAAGGAUAUCCCAUCGUUAAAUAGGCUACAGCA |  |  | 8.92 | 8.85
53 | AACAUGUCAGGAUAUAUGACAUGGCUCUUCGGAGCAAGCUCAUAGAAGGGACAUGAGGAUCACCCAUGUAGAGC |  |  | 21.1 | 25.2
54 | AUACUAAAUGAAGGAUAUCUAAGCAUAAACCUGAGAGAAGGUCAUUUUUACAUGAGGAUCACCCAUGUUGUGAUUAAUGGGUAA |  |  | 201 | 366
55 | UCUAAUUAGUGAGGAUAUACAUAAUUUAUAACUGUAGAAGGCACAAACCUCAAGACAUGAGGAUCACCCAUGUGGUAUUUAGAU |  |  | 150 | 354
